Published values pooled from the literature.
Protocols differ between the studies behind these lines.

SMILES | target or system | test | system | conditions | measurement | value
N=C(N)NCCC[C@H](NC(=O)[C@H](Cc1ccccc1)NC(=O)[C@H](CCC(N)=O)NC(=O)OCc1ccccc1)C(=O)c1nccs1 | – | – | female C57BL/6 mouse, plasma | intranasal, 5 mg/kg | AUC(0-inf) | 129 ng·h/mL
Cc1[nH]c(C)c(S(=O)(=O)Nc2ccc(S(F)(F)(F)(F)F)cc2)c1C(=O)N1CCC(F)(F)C1 | – | metabolic stability | rat, liver microsomes | – | half-life | 17.6 min
Cc1c2ccncc2c(C)c2c1[nH]c1ccccc12 | NCI-H187 | cell growth or viability, resazurin | – | 5 days | IC50 | 10.7 µM
CC[C@H](C)[C@H](NC(=O)[C@H](Cc1ccccc1)NC(=O)[C@H](CCC(=O)O)NC(=O)[C@H](CCCCN)NC(=O)[C@H](C)NC(=O)[C@H](C)NC(=O)[C@H](CCC(N)=O)NC(=O)CNC(=O)[C@H](CCC(=O)O)NC(=O)[C@H](CC(C)C)NC(=O)[C@H](Cc1ccc(O)cc1)NC(=O)[C@H](CO)NC(=O)[C@H](CO)NC(=O)[C@@H](NC(=O)[C@H](CC(=O)O)NC(=O)[C@H](CO)NC(=O)[C@@H](NC(=O)[C@H](Cc1ccccc1)NC(=O)[C@@H](NC(=O)CNC(=O)[C@H](CCC(=O)O)NC(=O)[C@H](C)NC(=O)N(N)Cc1c[nH]cn1)[C@@H](C)O)[C@@H](C)O)C(C)C)C(=O)N[C@@H](C)C(=O)N[C@@H](Cc1c[nH]c2ccccc12)C(=O)N[C@@H](CC(C)C)C(=O)N[C@H](C(=O)N[C@@H](CCCNC(=N)N)C(=O)NCC(=O)N[C@@H](CCCNC(=N)N)C(=O)NCC(=O)O)C(C)C | – | – | male CD-1 mouse, plasma | intravenous, 1 mg/kg, single dose | AUC(0-inf) | 2400 ng·h/mL
CC(=O)c1c(C)c2cnc(Nc3ccc(C4CCN(CCS(C)(=O)=O)CC4)cn3)nc2n(C2CCCC2)c1=O | – | metabolic stability | rat, liver S9 | – | half-life | 866 min
COc1cc(C(=O)c2nc(-c3cccc4[nH]ccc34)c[nH]2)cc(OC)c1OC | – | chemical stability | PBS | 5 µM, pH 6 | half-life | > 1020 min
O=C(Nc1ccc([N+](=O)[O-])cc1Cl)c1cc(Cl)ccc1O | HeLa-ACE2 | cell growth or viability, ATP luminescence | – | 72 h | CC50 | 8.73 µM
CC(C)=CCC[C@](C)(O[C@@H]1O[C@H](CO)[C@@H](O)[C@H](O)[C@H]1O)[C@H]1CC[C@]2(C)[C@@H]1[C@H](O)C[C@@H]1[C@@]3(C)CC[C@H](O)C(C)(C)[C@@H]3CC[C@]12C | – | – | mouse, plasma | intravenous, 2 mg/kg | AUC(0-t) | 1080 ng·h/mL
CC(C)CC(=O)OC[C@H]1O[C@@](C#N)(c2ccc3c(N)ncnn23)[C@H](O)[C@@H]1O | – | metabolic stability | rat, blood | 5 µM, whole blood | half-life | 0.761 min
